Results: paper PMC4094378 (European journal of medicinal chemistry, 2014)
Entries after “also recorded” stand apart in the source; their conditions may differ.

How the values were obtained:
[1] = test system: panel of seven human cancer cell lines; assay: Antiproliferative activity across the panel of seven cancer cell lines; format: cell-based; conditions: for IC50: Homo sapiens, read-out: IC50 range over the panel of cancer cell lines
How it was run: (§1)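 Jurkat, CEM and SEM cells were grown in RPMI-1640, and HeLa, MCF-7, HT-29 and LoVo in DMEM, each with 10% FBS and penicillin/streptomycin. Wells got 8 × 10^3 cells and were preincubated 18 h at 37 °C in 5% CO2. Test compound from a 10 mM DMSO stock was diluted in medium (final DMSO ≤0.25%) and applied for 72 h. Read-out was MTT. IC50 is the concentration giving 50% inhibition of proliferation, from dose–response curves of ≥3 independent experiments, mean ± SE.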

Jurkat cells = assay: Cell growth inhibitory activity; format: cell-based, human; conditions: additional meta-methoxy
How it was run: as §1

LoVo cells = assay: Cell growth inhibitory activity; format: cell-based, human; conditions: additional meta-methoxy
How it was run: as §1

Bovine brain tubulin = assay: In vitro inhibition of tubulin polymerization; format: biochemical; conditions: 10 μM purified tubulin, glutamate buffer, 30 °C
How it was run: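 Tubulin was purified from bovine brain. Varying test-compound concentrations were preincubated with the tubulin at 30 °C, then cooled to 0 °C. GTP was added, the mixtures were moved to 0 °C cuvettes in a recording spectrophotometer and warmed to 30 °C, and assembly was followed turbidimetrically.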

[2] = test system: HeLa (cervical) cancer cells; conditions: read-out: IC50 HeLa (literature); ref [18],[19]; cited from earlier work
U-937 (lymphoma) cells = conditions: read-out: IC50 U-937; ref [18],[19]; cited from earlier work
[3] = test system: murine leukemia L1210 cells; conditions: read-out: IC50 L1210; ref [21]; cited from earlier work
HeLa cells [4] = assay: Mitochondrial membrane potential; format: cell-based, human; conditions: JC-1, time course
[5] = test system: PBMC not stimulated with PHA; assay: Cytotoxicity in resting PBMC; format: cell-based, human; conditions: resting PBMC vs lymphoblastic cell lines
How it was run: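 PBMC from healthy donors were isolated on a Lymphoprep gradient, washed, and held overnight at 1.0 × 10^6 cells/mL in RPMI-1640 with 10% FBS. Non-adherent cells were resuspended at 5 × 10^5 cells/mL without PHA, given a range of test-compound concentrations for 72 h, and read by MTT. Values are mean ± SEM of three separate experiments.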

[6] = test system: Bcl-2, Bax, Bak, Mcl-1 and Bid in HeLa cells; assay: Western blot of Bcl-2 family proteins; format: cell-based, human; conditions: for Mcl-1 expression: 2.5 μM, especially at 48 h; for Bid expression: evident after 24 h at the lowest concentration used
How it was run: (§2)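 HeLa cultures were sampled at the indicated times and concentrations, washed twice in 0 °C PBS and lysed 30 min at 0 °C. Lysates were clarified at 15 000 × g (4 °C, 10 min) and protein was measured by BCA. Aliquots of 20 µg were run on 7.5–15% gradient SDS-PAGE and blotted to PVDF. Membranes were blocked at 4 °C, probed 2 h at room temperature with primary antibody, then 60 min with peroxidase-labelled secondary, and developed by ECL. Membranes were reprobed for β-actin as the loading control.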

HeLa cells [7] = assay: ROS production by flow cytometry; format: cell-based, human
HeLa cells [8] = assay: Cell viability; format: cell-based, human; conditions: 2.5 μM, 48 h; BHA 10 μM, TOC 100 μM, NAC 100 μM, GSH 1 mM, DTT 1 mM
HeLa cells [9] = assay: Annexin-V/PI apoptosis assay; format: cell-based, human; conditions: 24 h, further increased after 48 h
HeLa cells [10] = assay: Intracellular GSH content; format: cell-based, human; conditions: 24 h, concentration-dependent; counteracted by NAC 100 μM
γH2A.X in HeLa cells = assay: Western blot of γH2A.X; format: cell-based, human; conditions: 24 or 48 h treatment
How it was run: as §2

[11] = test system: microtubule network in HeLa cells; assay: Immunofluorescence analysis of microtubule network; format: cell-based, human; conditions: 2.5 or 5.0 μM, 24 h, anti-β-tubulin staining
How it was run: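 Untreated HeLa cells served as the control. After 24 h exposure, cells were fixed in cold 4% formaldehyde for 15 min. Staining used mouse monoclonal anti-β-tubulin (1:1000), then an Alexa-conjugated secondary antibody (1:2000), with DAPI (1:10,000) counterstain for nuclei. Cells were imaged by confocal microscopy at 20×.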

HeLa cells [12] = assay: Cell viability with or without pan-caspase inhibitor z-VAD.fmk; format: cell-based, human; conditions: compound 2.5 μM, z-VAD.fmk 100 μM, 48 h
How it was run: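 HeLa cells were exposed for 48 h to test compound with or without the pan-caspase inhibitor, and viability was recorded as a percentage. Data are means ± SEM of three independent experiments. Significance against compound-alone treatment was tested by Student's t-test. Final DMSO was ≤0.25%.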

HeLa cells [13] = assay: Flow cytometric analysis of cell cycle distribution; format: cell-based, human; conditions: 24 h; for effect on cell cycle progression: PI, concentration-dependent, reduction in S phase cells
How it was run: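 HeLa cells in exponential growth (2.5 × 10^5) were treated with a range of test-compound concentrations. Cells were collected, fixed in ice-cold 70% ethanol, and lysed in buffer containing RNase A and 0.1% Triton X-100. They were stained with propidium iodide for flow-cytometric DNA content, and the DNA histograms were analysed to give the percentage of cells in each phase.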

For `C=C(Br)C(=O)Nc1cccc(/C=C/C(=O)NCc2ccc(C)cc2)c1` [4h, 2-Bromo-N-(3-{(1E)-3-[(4-methylbenzyl)amino]-3-oxoprop-1-en-1-yl}phenyl)acrylamide], which “fold reduced activity compared with 4g” value ([1]; cell lines other than HeLa, LoVo and MCF-7) is on record?
Its value is 2 to 7 fold.

Which “fold increase in activity vs 4i, Jurkat” value (Jurkat cells) does the source give for `C=C(Br)C(=O)Nc1cccc(/C=C/C(=O)Nc2ccc(OC)c(OC)c2)c1` [4m, 2-Bromo-N-(3-{(1E)-3-oxo-3-[(3,4-dimethoxyphenyl)amino]prop-1-en-1-yl}phenyl)-acrylamide] here?
The value was 2 fold.

What about the “fold increase in activity vs 4i, LoVo” value (LoVo cells) of the same compound?
Its value is 3 fold.

What about the “Concentration up to which tubulin assembly was not inhibited” value (Bovine brain tubulin) of the same compound?
The value was over 20 µM.

With `COc1cccc(/C=C/C(=O)Nc2cc(OC)c(OC)c(OC)c2)c1` [1a] as the compound, how does the IC50 [2] read?
Its IC50 is 11.3 µM.

What about the IC50 (U-937 (lymphoma) cells) of the same compound?
Its IC50 is 3000 nM.

What does the source list for `C=C(Br)C(=O)Nc1cccc(/C=C/C(=O)Nc2cc(OC)c(OC)c(OC)c2)c1` [4o, 2-Bromo-N-(3-{(1E)-3-oxo-3-[(3,4,5-trimethoxyphenyl)amino]prop-1-en-1-yl}phenyl)-acrylamide]?
IC50 [1]: 18 to 2300 nM; Concentration up to which tubulin assembly was not inhibited (Bovine brain tubulin): > 20 µM

For `COc1cc(NC(=O)/C=C/c2cccc(N)c2)cc(OC)c1OC` [7o, (E)-3-(3-aminophenyl)-N-(3,4,5-trimethoxyphenyl)acryl-amide], which IC50 [1] is on record?
The IC50 was 2810 to 63100 nM.

What about the “fold less active than 4o” value ([1]; across seven cell lines) of the same compound?
Its value is 30–700 fold.

With `C=C(Br)C(=O)Nc1cccc(/C=C/C(=O)Nc2cccc(F)c2)c1` [4d, 2-Bromo-N-(3-{(1E)-3-oxo-3-[(3-fluorophenyl)amino]prop-1-en-1-yl}phenyl)-acrylamide] as the compound, how does the “fold enhancement of antiproliferative activity vs 4c” value ([1]; fluorine moved para to meta, six of seven cell lines, exception CEM) read?
Its value is 4–15 fold.

With `C=C(Br)C(=O)Nc1cccc(/C=C/C(=O)Nc2ccc(OC)cc2)c1` [4i, 2-Bromo-N-(3-{(1E)-3-oxo-3-[(4-methoxyphenyl)amino]prop-1-en-1-yl}phenyl)-acrylamide] as the compound, how does the “fold increase in antiproliferative activity relative to 4a” value ([1]; para-methoxy) read?
Its value is 7–15 fold.

What about the “Concentration up to which tubulin assembly was not inhibited” value (Bovine brain tubulin) of the same compound?
Its value is over 20 µM.

With `C=C(Br)C(=O)O` [α-bromoacrylic acid] as the compound, how does the IC50 [3] read?
Its IC50 is over 120 µM.

With `COc1cc(NC(=O)/C=C/c2cccc(OCc3ccccc3)c2)cc(OC)c1OC` [1b, reference compound] as the compound, how does the IC50 [1] read?
Its IC50 is 2200 to 21700 nM.

And the “fold more potent than 1a” value ([1]; across seven cell lines)?
The value was 1.5- to 12 fold.

What about the IC50 (U-937 (lymphoma) cells) of the same compound?
The IC50 was 1800 nM.

Which IC50 [1] does the source give for `C=C(Br)C(=O)Nc1cccc(/C=C/C(=O)Nc2ccccc2)c1` [4a, N-{3-[(1E)-3-anilino-3-oxoprop-1-en-1-yl]phenyl}-2-bromoacrylamide] here?
The IC50 was 190 to 27300 nM.

What does the source list for `C=C(Br)C(=O)Nc1ccc(/C=C/C(=O)Nc2cc(OC)c(OC)c(OC)c2)cc1` [4r]?
mitochondrial depolarization, onset time (HeLa cells [4]): ≥ 12 h; fold lower toxicity in resting PBMC respect to Jurkat and CEM [5]: 10–100 fold; Bak and Bax expression [6]: remained practically unchanged; Mcl-1 expression [6]: decreased; Bcl-2 expression ([6]; 24 and 48 h): decreased; Bid expression [6]: nearly complete disappearance; ROS production, H2DCFDA-positive cells (HeLa cells [7]; 1–6 h, concentration-dependent): early but modest increase; ROS production, HE fluorescence (superoxide anion) (HeLa cells [7]; data not shown): did not detect any increase; cell viability in the presence of antioxidants (HeLa cells [8]): only the thiol-containing scavengers (NAC, GSH and DTT) significantly increased cell viability; annexin-V positive cells (HeLa cells [9]): accumulation of annexin-V positive cells; intracellular GSH content (CMFDA fluorescence) (HeLa cells [10]): substantially reduced CMFDA fluorescence; γH2A.X expression (γH2A.X in HeLa cells): induced γH2A.X expression; effect on microtubule network [11]: not substantially modified; cell viability with z-VAD.fmk (HeLa cells [12]): significantly increased cell viability; Concentration up to which tubulin assembly was not inhibited (Bovine brain tubulin): > 20 µM; concentration at which rise in G2/M cells occurs (as low as) (HeLa cells [13]): 2 µM; effect on cell cycle progression (HeLa cells [13]): significant G2/M arrest

Which results are given for `C=C(Br)C(=O)Nc1cccc(/C=C/C(=O)Nc2ccc(F)c(F)c2)c1` [4e, 2-Bromo-N-(3-{(1E)-3-oxo-3-[(3,4-difluorophenyl)amino]prop-1-en-1-yl}phenyl)-acrylamide]?
fold increase of antiproliferative activity relative to 4c ([1]; additional meta-fluorine, all cancer cell lines): 4–1300 fold; Concentration up to which tubulin assembly was not inhibited (Bovine brain tubulin): > 20 µM

With `C=C(Br)C(=O)Nc1cccc(/C=C/C(=O)Nc2ccc(C)cc2)c1` [4g, 2-Bromo-N-(3-{(1E)-3-oxo-3-[(p-tolyl)amino]prop-1-en-1-yl}phenyl)-acrylamide] as the compound, how does the “fold increase in potency vs 4f” value ([1]; chlorine replaced by methyl) read?
Its value is 2–10 fold.

Which “fold enhancement of antiproliferative activity relative to 4a” value ([1]; morpholin-4-yl, six of seven cell lines, exception CEM) does the source give for `C=C(Br)C(=O)Nc1cccc(/C=C/C(=O)Nc2ccc(N3CCOCC3)cc2)c1` [4p, 2-Bromo-N-(3-{(1E)-3-oxo-3-[(4-morpholinophenyl)amino]prop-1-en-1-yl}phenyl)-acrylamide] here?
The value was 8–100 fold.

And the “fold lower toxicity in resting PBMC respect to Jurkat and CEM” value [5]?
The value was 10–100 fold.

What about the “Bak and Bax expression” value [6] of the same compound?
The value was “remained practically unchanged”.

What about the Mcl-1 expression [6] of the same compound?
Its Mcl-1 expression is “decreased”.

What about the Bid expression [6] of the same compound?
The Bid expression was “nearly complete disappearance”.

What about the “cell viability in the presence of antioxidants” value (HeLa cells [8]) of the same compound?
Its value is “only the thiol-containing scavengers (NAC, GSH and DTT) significantly increased cell viability”.

And the annexin-V positive cells (HeLa cells [9])?
The annexin-V positive cells was “accumulation of annexin-V positive cells”.

And the “intracellular GSH content (CMFDA fluorescence)” value (HeLa cells [10])?
Its value is “remarkable decrease; also recorded: substantially reduced CMFDA fluorescence”.

What about the γH2A.X expression (γH2A.X in HeLa cells) of the same compound?
Its γH2A.X expression is “induced this effect only after 48 h”.

And the “effect on microtubule network” value [11]?
The value was “not substantially modified”.

What about the “cell viability with z-VAD.fmk” value (HeLa cells [12]) of the same compound?
Its value is “significantly increased cell viability”.

And the “Concentration up to which tubulin assembly was not inhibited” value (Bovine brain tubulin)?
Its value is over 20 µM.

What about the “effect on cell cycle progression” value (HeLa cells [13]) of the same compound?
Its value is “significant G2/M arrest”.

Which “fold increase of antiproliferative activity, fluorine to chlorine” value ([1]; vs 4c) does the source give for `C=C(Br)C(=O)Nc1cccc(/C=C/C(=O)Nc2ccc(Cl)cc2)c1` [4f, 2-Bromo-N-(3-{(1E)-3-oxo-3-[(4-chlorophenyl)amino]prop-1-en-1-yl}phenyl)-acrylamide] here?
The value was 2–30 fold.

For `C=C(Br)C(=O)Nc1cccc(/C=C/C(=O)Nc2cccc3ccccc23)c1` [4b, 2-Bromo-N-(3-{(1E)-3-oxo-3-[(naphthalen-1-yl)amino]prop-1-en-1-yl}phenyl)-acrylamide], which IC50 [1] is on record?
Its IC50 is 680 to 6500 nM.
